Measurements as given in ChEMBL document CHEMBL1147553, “Betulinic acid and its derivatives as anti-angiogenic agents” (Bioorg Med Chem Lett, 2004).
≈ marks a conversion by molar mass, not a printed value.

Columns and labels:
[1] = Endothelial cell specificity of compound was determined as cytotoxicity on human tumor cell line L132 to that of endothelial cell; assay type: functional
Method in brief: (§1)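 Cells (10⁴) exposed in triplicate wells to 0.5–10 µg/mL compound from DMSO stock (final DMSO <0.1%). Cells grown in DMEM with L-glutamine, 25 mM HEPES, 10% FBS and antibiotics at 37 °C, 5% CO2. MTT read-out after 120 h. IC50 is the mean of three experiments. Specificity ratio is IC50 in tumor cell divided by IC50 in ECV304.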

[2] = system: ECV-304; assay: Half-maximal cytotoxic concentration of compound against endothelial cell line ECV304; assay type: functional, cell-based; settings: Homo sapiens; method in brief: as §1
[3] = Endothelial cell specificity of compound was determined as cytotoxicity on human tumor cell line PA-1 to that of endothelial cell; assay type: functional; method in brief: as §1
[4] = Endothelial cell specificity of compound was determined as cytotoxicity on human tumor cell line A549 to that of endothelial cell; assay type: functional; method in brief: as §1
[5] = Endothelial cell specificity of compound was determined as cytotoxicity on human tumor cell line DU145 to that of endothelial cell; assay type: functional; method in brief: as §1

Structure (SMILES) | ECS ratio [1] | IC50 [2] [µg/mL] | ECS ratio [3] | ECS ratio [4] | ECS ratio [5]
CC(C)[C@@H]1CC[C@]2(C(=O)O)CC[C@]3(C)C(CCC4[C@@]5(C)CC/C(=N\Nc6c(Cl)cc(Cl)cc6Cl)C(C)(C)C5CC[C@]43C)C12 (stereo not given in full) | 11.4 | 0.21 (≈ 0.323 µM) | 5.2 | 19 | 6.6
CC(C)[C@@H]1CC[C@]2(C(=O)O)CC[C@]3(C)C(CCC4[C@@]5(C)CC(Br)[C@H](O)C(C)(C)C5CC[C@]43C)C12 (stereo not given in full) | 3.1 | 0.27 (≈ 0.502 µM) | 7.4 | 11.5 | 7
CC(C)[C@@H]1CC[C@]2(C(=O)O)CC[C@]3(C)C(CCC4[C@@]5(C)CC/C(=N\Nc6ccc(F)cc6)C(C)(C)C5CC[C@]43C)C12 (stereo not given in full) | 11.1 | 0.35 (≈ 0.62 µM) | 1.4 | 20 | 3.7
C=C(C)[C@@H]1CC[C@]2(C(=O)O)CC[C@]3(C)[C@H](CC[C@@H]4[C@@]5(C)CCC(=O)C(C)(C)[C@@H]5CC[C@]43C)[C@@H]12 [BETUNOLIC ACID] | 3.2 | 0.28 (≈ 0.616 µM) | 9.2 | 9.8 | 14.2
CC(C)[C@@H]1CC[C@]2(C(=O)O)CC[C@]3(C)C(CCC4[C@@]5(C)CC/C(=N\NC(=O)c6ccccc6)C(C)(C)C5CC[C@]43C)C12 (stereo not given in full) | 1 | 0.39 (≈ 0.678 µM) | 4.3 | 27.7 | 7.7
C=C(C)[C@@H]1CC[C@]2(C(=O)O)CC[C@]3(C)[C@H](CC[C@@H]4[C@@]5(C)CC[C@H](O)C(C)(C)[C@@H]5CC[C@]43C)[C@@H]12 [BETULINIC ACID] | 1 | 1.26 (≈ 2.76 µM) | 3.2 | 1.1 | 2.2
